Tests used:
[1] = Hep G2 cytotoxicity assay; assay type: cell-based; conditions: human, Hep G2 cells
[2] = tested on: T. brucei brucei Lister 427 bloodstream-form parasites; assay: T. brucei cell viability assay; assay type: cell-based; conditions: Trypanosoma brucei, 48 h, read-out: T. brucei EC50
Outline: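 Parasite EC50 reported as the mean ± standard error of 3 biological replicates. Each biological replicate's EC50 was calculated from technical triplicate data.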

T. brucei = conditions: read-out: EC50 against T. brucei; cited from earlier work
[3] = tested on: extracellular L. amazonensis; conditions: read-out: EC50 against L. amazonensis; cited from earlier work

Row | Structure (SMILES) | CC50 at 72 h [1] [µM] | EC50 [2] [µM] | EC50 (T. brucei) [µM] | EC50 [3] [µM]
1 | COC(=O)c1[nH]c(C(=O)OC)c(-c2c[nH]c3ccc(Cl)cc23)c1-c1c[nH]c2ccc(Cl)cc12 [Compound 12, lynamicin D] | > 10 | 8.3 ± 1 |  | 
2 | CC1(C)OB(O)c2cc(NC(=O)c3ccc(F)cc3C(F)(F)F)ccc21 [acoziborole] |  |  | 0.6 | 
3 | CCCCCCCCCCCCCCCCOP(=O)([O-])OCC[N+](C)(C)C [miltefosine] |  |  |  | 1.2
4 | COC(=O)c1[nH]cc(-c2c[nH]c3ccc(Cl)cc23)c1-c1c[nH]c2ccc(Cl)cc12 [Compound 13, lynamicin A] | > 10 | 8.2 ± 0.45 |  | 

From PMC8336461 (Chemical Science, 2021)
